Measured values reported in ChEMBL document CHEMBL5030505, “Assessment of NR4A Ligands That Directly Bind and Modulate the Orphan Nuclear Receptor Nurr1” (J Med Chem, 2020).
The source made the active and inactive calls. The calls are words filed in the database; no cut-off is given here.

Experiments:
Assay type in all cases: cell-based
PC-12 [1] = assay: Cytotoxicity against rat PC12 cells assessed as reduction in cell viability at 1.56 to 6.25 microM incubated for 18 hrs by Cell titer-glo assay; settings: pc-12, 18 h, dose 1.56-6.25 µM
Method in brief: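 Cells seeded 1.5 million per 10-cm dish; next day replated at 10,000 cells/well in 384-well format, 4 h, then ligand or vehicle (water, ethanol or DMSO by ligand) added in quadruplicate for 18 h; viability read by CellTiter-Glo luminescence. Mean ± s.e.m. (n=4), generally 2 independent experiments; one-way ANOVA versus vehicle.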

HEK293T [2] = assay: Modulation of Gal4-fused VP16 expressed in HEK293T cells co-transfected with UAS repoter gene assessed as decrease in luciferase activity at 1.56 to 6.25 uM incubated for 18 hrs by luciferase reporter gene assay; settings: Human alphaherpesvirus 2, filed as modulator, dose 1.56-6.25 µM
Method in brief: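 Constitutive control: cells transfected (Lipofectamine 2000) with Gal4-VP16 expression plasmid (2 μg) plus 5xUAS-luciferase reporter (2 μg), 18 h; replated 10,000 cells/well, 4 h; ligand or vehicle in quadruplicate for 18 h; luciferase read by Britelite Plus; signal as fold change over vehicle-treated cells. Mean ± s.e.m. (n=4); one-way ANOVA versus vehicle.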

[3] = target: Nuclear receptor subfamily 4 group A member 2 (Homo sapiens) (UniProt P43354); assay: Modulation of full length human Nurr1 expressed in SKNBE(2) cells co-transfected with RXRalpha and luciferase reporter plasmid harboring NurRE response element assessed as increase in luciferase activity at 1.56 to 6.25 uM incubated for 18 by luciferase reporter gene assay; settings: SKNBE2, filed as modulator, dose 1.56-6.25 µM, time 18.0 hrs
[4] = target: Nuclear receptor subfamily 4 group A member 2 (Homo sapiens) (UniProt P43354); assay: Modulation of full length human Nurr1 expressed in SKNBE(2) cells co-transfected with RXRalpha and luciferase reporter plasmid harboring NBRE response element assessed as increase in luciferase activity at 1.56 to 6.25 uM incubated for 18 by luciferase reporter gene assay; settings: SKNBE2, filed as modulator, dose 1.56-6.25 µM, time 18.0 hrs
[5] = target: Nuclear receptor subfamily 4 group A member 2 (Homo sapiens) (UniProt P43354); assay: Modulation of full length human Nurr1 expressed in PC12 cells co-transfected with RXRalpha and luciferase reporter plasmid harboring NBRE response element assessed as decrease in luciferase activity at 1.56 to 6.25 uM incubated for 18 by luciferase reporter gene assay; settings: PC-12, filed as modulator, dose 1.56-6.25 µM, time 18.0 hrs
[6] = target: Nuclear receptor subfamily 4 group A member 2 (Homo sapiens) (UniProt P43354); assay: Modulation of full length human Nurr1 expressed in HEK293T cells co-transfected with RXRalpha and luciferase reporter plasmid harboring NurRE response element assessed as decrease in luciferase activity at 1.56 to 6.25 uM incubated for 18 by luciferase reporter gene assay; settings: filed as modulator, dose 1.56-6.25 µM, time 18.0 hrs
[7] = target: Nuclear receptor subfamily 4 group A member 2 (Homo sapiens) (UniProt P43354); assay: Modulation of full length human Nurr1 expressed in HEK293T cells co-transfected with RXRalpha and luciferase reporter plasmid harboring NBRE response element assessed as decrease in luciferase activity at 1.56 to 6.25 uM incubated for 18 by luciferase reporter gene assay; settings: filed as modulator, dose 1.56-6.25 µM, time 18.0 hrs
[8] = target: Nuclear receptor subfamily 4 group A member 2 (Homo sapiens) (UniProt P43354); assay: Modulation of full length human Nurr1 expressed in HEK293T cells co-transfected with RXRalpha and luciferase reporter plasmid harboring NBRE response element assessed as increase in luciferase activity at 1.56 to 6.25 uM incubated for 18 by luciferase reporter gene assay; settings: filed as modulator, dose 1.56-6.25 µM, time 18.0 hrs
[9] = target: Nuclear receptor subfamily 4 group A member 2 (Homo sapiens) (UniProt P43354); assay: Modulation of full length human Nurr1 expressed in PC12 cells co-transfected with luciferase reporter plasmid harboring NurRE response element assessed as increase in luciferase activity at 1.56 to 6.25 uM incubated for 18 by luciferase reporter gene assay; settings: PC-12, filed as modulator, dose 1.56-6.25 µM, time 18.0 hrs
Method in brief: (§1)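 Cells transfected (Lipofectamine 2000, 18 h) with full-length Nurr1 expression plasmid (2 μg) and 3xNBRE- or 3xNurRE-luciferase reporter (6 μg), no internal control normalisation; replated 10,000 cells/well, 4 h; ligand or vehicle in quadruplicate for 18 h; Britelite Plus luminescence as fold change over vehicle. Mean ± s.e.m. (n=4); one-way ANOVA versus vehicle.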

[10] = target: Nuclear receptor subfamily 4 group A member 2 (Homo sapiens) (UniProt P43354); assay: Modulation of full length human Nurr1 expressed in PC12 cells co-transfected with luciferase reporter plasmid harboring NBRE response element assessed as decrease in luciferase activity at 1.56 to 6.25 uM incubated for 18 by luciferase reporter gene assay; settings: PC-12, filed as modulator, dose 1.56-6.25 µM, time 18.0 hrs; method in brief: as §1
[11] = target: Nuclear receptor subfamily 4 group A member 2 (Homo sapiens) (UniProt P43354); assay: Modulation of full length human Nurr1 expressed in PC12 cells co-transfected with luciferase reporter plasmid harboring NBRE response element assessed as increase in luciferase activity at 1.56 to 6.25 uM incubated for 18 by luciferase reporter gene assay; settings: PC-12, filed as modulator, dose 1.56-6.25 µM, time 18.0 hrs; method in brief: as §1
[12] = target: Nuclear receptor subfamily 4 group A member 2 (Homo sapiens) (UniProt P43354); assay: Modulation of full length human Nurr1 expressed in HEK293T cells co-transfected with luciferase reporter plasmid harboring NurRE response element assessed as decrease in luciferase activity at 1.56 to 6.25 uM incubated for 18 by luciferase reporter gene assay; settings: filed as modulator, dose 1.56-6.25 µM, time 18.0 hrs; method in brief: as §1
[13] = target: Nuclear receptor subfamily 4 group A member 2 (Homo sapiens) (UniProt P43354); assay: Modulation of full length human Nurr1 expressed in HEK293T cells co-transfected with luciferase reporter plasmid harboring NBRE response element assessed as decrease in luciferase activity at 1.56 to 6.25 uM incubated for 18 by luciferase reporter gene assay; settings: filed as modulator, dose 1.56-6.25 µM, time 18.0 hrs; method in brief: as §1
[14] = target: Nuclear receptor subfamily 4 group A member 2 (Homo sapiens) (UniProt P43354); assay: Modulation of full length human Nurr1 expressed in HEK293T cells co-transfected with luciferase reporter plasmid harboring NBRE response element assessed as increase in luciferase activity at 1.56 to 6.25 uM incubated for 18 by luciferase reporter gene assay; settings: filed as modulator, dose 1.56-6.25 µM, time 18.0 hrs; method in brief: as §1
PC-12 [15] = assay: Cytotoxicity against rat PC-12 cells assessed as reduction in cell viability at 5 to 100 uM incubated for 18 hrs by Cell titer-glo assay; settings: pc-12, 18 h, dose 5-100 µM
Method in brief: (§2)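 Cells seeded at 1.5 million per 10-cm dish. Next day they were replated at 10,000 cells/well and rested 4 h. Ligand or vehicle (water, ethanol or DMSO, by ligand) was added in dose-response format in quadruplicate. After 18 h, viability was read by CellTiter-Glo luminescence. Data are mean ± s.e.m., generally representative of 2 independent experiments. One-way ANOVA versus vehicle.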

SK-N-BE(2) = assay: Cytotoxicity against human SKNBE2 cells assessed as reduction in cell viability at 5 to 100 uM incubated for 18 hrs by Cell titer-glo assay; settings: dose 5-100 µM; method in brief: as §2
HEK-293T = assay: Cytotoxicity against human HEK293T cells assessed as reduction in cell viability at 5 to 100 uM incubated for 18 hrs by Cell titer-glo assay; settings: dose 5-100 µM; method in brief: as §2
SKNBE2 = assay: Modulation of Gal4-fused VP16 expressed in SKNBE2 cells co-transfected with UAS repoter gene assessed as decrease in luciferase activity at 5 to 100 uM incubated for 18 hrs by luciferase reporter gene assay; settings: Human alphaherpesvirus 2, filed as modulator, dose 5-100 µM
Method in brief: (§3)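 Cells in 10-cm dishes were transfected with Gal4-VP16 expression plasmid (2 μg) plus 5xUAS-luciferase reporter (2 μg) for 18 h. They were replated at 10,000 cells/well for 4 h, then given ligand or vehicle (water, ethanol or DMSO) in quadruplicate for 18 h. Luciferase was read with Britelite Plus. Fold change is versus vehicle-treated cells, with one-way ANOVA versus vehicle.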

HEK293T [16] = assay: Modulation of Gal4-fused VP16 expressed in HEK293T cells co-transfected with UAS repoter gene assessed as decrease in luciferase activity at 5 to 100 uM incubated for 18 hrs by luciferase reporter gene assay; settings: Human alphaherpesvirus 2, filed as modulator, dose 5-100 µM; method in brief: as §3

Sequence of Nuclear receptor subfamily 4 group A member 2 (Homo sapiens) (P43354 whole entry): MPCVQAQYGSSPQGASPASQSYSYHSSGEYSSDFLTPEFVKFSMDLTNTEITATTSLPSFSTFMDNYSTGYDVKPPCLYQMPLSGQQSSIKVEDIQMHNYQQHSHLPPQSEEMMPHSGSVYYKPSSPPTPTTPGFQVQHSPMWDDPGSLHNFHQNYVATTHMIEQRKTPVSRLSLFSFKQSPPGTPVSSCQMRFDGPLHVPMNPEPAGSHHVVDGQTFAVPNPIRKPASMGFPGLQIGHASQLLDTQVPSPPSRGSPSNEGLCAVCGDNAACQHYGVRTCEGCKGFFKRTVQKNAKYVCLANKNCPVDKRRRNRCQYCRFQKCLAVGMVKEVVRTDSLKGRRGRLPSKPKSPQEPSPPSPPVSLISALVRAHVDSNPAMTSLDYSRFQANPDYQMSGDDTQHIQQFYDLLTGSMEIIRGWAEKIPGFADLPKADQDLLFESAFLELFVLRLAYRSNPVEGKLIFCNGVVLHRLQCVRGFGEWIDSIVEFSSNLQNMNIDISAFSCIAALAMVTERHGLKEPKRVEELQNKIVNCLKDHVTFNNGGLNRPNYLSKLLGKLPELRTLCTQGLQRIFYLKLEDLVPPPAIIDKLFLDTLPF

| Structure (SMILES) | Activity (PC-12 [1]) | Activity (HEK293T [2]) | Activity [3] | Activity [4] | Activity [5] | Activity [6] | Activity [7] | Activity [8] | Activity [9] | Activity [10] | Activity [11] | Activity [12] | Activity [13] | Activity [14] | Activity (PC-12 [15]) | Activity (SK-N-BE(2)) | Activity (HEK-293T) | Activity (SKNBE2) | Activity (HEK293T [16]) |
| --- | --- | --- | --- | --- | --- | --- | --- | --- | --- | --- | --- | --- | --- | --- | --- | --- | --- | --- | --- |
| CC1=C(O)C(=O)C=C2C1=CC=C1[C@@]2(C)CC[C@@]2(C)[C@@H]3C[C@](C)(C(=O)O)CC[C@]3(C)CC[C@]12C [CELASTROL] | Toxic | Active | Active | Active | Active | Active | Active | Active | Active | Active | Active | Active | Active | Active |  |  |  |  |  |
| CCCCCCCC(=O)c1c(O)cc(O)cc1CC(=O)OCC [CYTOSPORONE B] |  |  |  |  |  |  |  |  |  |  |  |  |  |  | Toxic | Toxic | Toxic | Active | Active |
